Experimental data from ChEMBL document CHEMBL3286113, “New potent antibacterial oxazolidinone (MRX-I) with an improved class safety profile” (J Med Chem, 2014).
Values after ≈ are worked out from the molar mass of the structure shown.

What was measured:
Staphylococcus aureus [1] = test: Antibacterial activity against methicillin-resistant Staphylococcus aureus; format: functional
[2] = biological target: T1, Amine oxidase [flavin-containing] A (Homo sapiens, UniProt P21397); test: Inhibition of human recombinant MAO-A expressed in yeast after 1 hr by luciferin-based luminescence assay
T1 sequence (P21397 whole entry): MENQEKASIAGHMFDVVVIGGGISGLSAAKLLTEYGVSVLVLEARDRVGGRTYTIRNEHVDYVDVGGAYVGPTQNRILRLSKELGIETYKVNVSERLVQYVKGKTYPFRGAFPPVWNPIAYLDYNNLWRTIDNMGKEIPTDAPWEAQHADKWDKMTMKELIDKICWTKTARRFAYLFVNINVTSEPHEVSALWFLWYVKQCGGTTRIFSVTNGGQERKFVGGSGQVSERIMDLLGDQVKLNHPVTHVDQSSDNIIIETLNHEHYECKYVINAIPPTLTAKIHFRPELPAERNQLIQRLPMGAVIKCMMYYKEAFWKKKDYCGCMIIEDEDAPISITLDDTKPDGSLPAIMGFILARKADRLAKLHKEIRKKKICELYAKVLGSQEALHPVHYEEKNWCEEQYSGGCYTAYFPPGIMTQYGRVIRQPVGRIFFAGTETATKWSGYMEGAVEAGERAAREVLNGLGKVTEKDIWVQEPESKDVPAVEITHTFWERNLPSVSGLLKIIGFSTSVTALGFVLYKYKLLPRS

[3] = Myelosuppression activity against human CD34-positive blood stem/progenitor cells assessed as growth inhibition after 9 to 10 days by CellTiter-Glo luminescent assay
Staphylococcus aureus [4] = test: Antibacterial activity against methicillin-resistant Staphylococcus aureus SAU1009; format: functional
In short: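 MIC against MRSA strain SAU1009.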

Enterococcus = test: Bacteriostatic activity against vancomycin-sensitive Enterococcus; format: functional
Enterococcus faecium [5] = test: Bacteriostatic activity against vancomycin-resistant Enterococcus faecium; format: functional
Enterococcus faecalis = test: Bacteriostatic activity against vancomycin-sensitive Enterococcus faecalis; format: functional
Enterococcus faecium [6] = test: Bacteriostatic activity against vancomycin-sensitive Enterococcus faecium; format: functional

Cn1nnc(-c2ccc(-c3ccc(N4C[C@H](COP(=O)(O)O)OC4=O)cc3F)cn2)n1 [TEDIZOLID PHOSPHATE]
MIC90 (Staphylococcus aureus [1]): 0.5 µg/mL | IC50 [2]: 4 µM | IC50 [3]: 0.2 µg/mL

Cn1nnc(-c2ccc(-c3ccc(N4C[C@H](CO)OC4=O)cc3F)cn2)n1 [TEDIZOLID]
MIC (Staphylococcus aureus [4]): 0.25 µg/mL (≈ 0.675 µM)

CN[C@H](CC(C)C)C(=O)N[C@H]1C(=O)N[C@@H](CC(N)=O)C(=O)N[C@H]2C(=O)N[C@H]3C(=O)N[C@H](C(=O)N[C@H](C(=O)O)c4cc(O)cc(O)c4-c4cc3ccc4O)[C@H](O)c3ccc(c(Cl)c3)Oc3cc2cc(c3O[C@@H]2O[C@H](CO)[C@@H](O)[C@H](O)[C@H]2O[C@H]2C[C@](C)(N)[C@H](O)[C@H](C)O2)Oc2ccc(cc2Cl)[C@H]1O [VANCOMYCIN]
MIC50 (Enterococcus): 0.5 µg/mL (≈ 0.345 µM) | MIC90 (Enterococcus): 2 µg/mL (≈ 1.38 µM) | MIC50 (Enterococcus faecium [5]): > 128 µg/mL | MIC90 (Enterococcus faecium [5]): > 128 µg/mL | MIC50 (Enterococcus faecalis): 0.5 µg/mL (≈ 0.345 µM) | MIC90 (Enterococcus faecalis): 1 µg/mL (≈ 0.69 µM) | MIC50 (Enterococcus faecium [6]): 0.5 µg/mL (≈ 0.345 µM) | MIC90 (Enterococcus faecium [6]): 0.5 µg/mL (≈ 0.345 µM)
